ChEMBL document CHEMBL4814013, “Scaffold repurposing of fendiline: Identification of potent KRAS plasma membrane localization inhibitors” (Eur J Med Chem, 2021)
Active and inactive are the calls of the source. The calls are words filed in the database; no cut-off is given here.

How the values were obtained:
MDCK [1] = assay: Cytotoxicity against dog MDCK cells at 30 uM; assay type: functional, cell-based; conditions: Canis lupus familiaris
[2] = Inhibition of ASM in dog MDCK cells co-expressing recombinant full length mGFP-tagged KRAS G12V mutant and mCherry-CAAX assessed as reduction in plasma membrane localization of KRAS mutant incubated for 48 hrs by confocal microscopic analysis; assay type: cell membranes, Canis lupus familiaris
Method in brief: (§1)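 MDCK cells stably co-expressing mGFP-KRAS G12V or mGFP-LactC2 with mCherry-CAAX (HRAS 179–189 C181S/C184S) grown on coverslips in DMEM/10% FBS. Treated 48 h with 0.1% DMSO or graded drug, fixed in 4% paraformaldehyde, then quantitative confocal imaging. Mislocalization scored as the Manders fraction of mCherry-CAAX co-localizing with the GFP probe. IC50 and Emax from three independent experiments.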

MDCK [3] = assay: Inhibition of ASM in dog MDCK cells co-expressing recombinant full length mGFP-tagged KRAS G12V mutant and mCherry-CAAX assessed as reduction in plasma membrane localization of KRAS mutant incubated for 48 hrs by confocal microscopic analysis relative to control; assay type: cell membranes; conditions: Canis lupus familiaris; method in brief: as §1

SMILES	IC50 [2]	Emax (MDCK [3])	Activity (MDCK [1])
C=CCN(CC=C(c1ccccc1)c1ccccc1)[C@H](C)c1ccc(OC)cc1	13 µM	0.47	inactive
COc1ccc([C@@H](C)N(CC=C(c2ccccc2)c2ccccc2)CCO)cc1	0.2 µM	0.72	inactive
C=CCN(CCN1CCN(C)CC1)[C@H](C)c1ccc(OC)cc1	59.3 µM	0.76	inactive
COc1ccc([C@@H](C)N(CC=C(c2ccccc2)c2ccccc2)CCN(C)C)cc1	11.2 µM	0.66	Active
COc1ccc([C@@H](C)N(CC=C(c2ccccc2)c2ccccc2)CCN2CCOCC2)cc1	4.4 µM	0.86	inactive
CCN(CC=C(c1ccccc1)c1ccccc1)[C@H](C)c1ccc(OC)cc1	10.6 µM	0.84	inactive
COc1ccc([C@@H](C)N(CC=C(c2ccccc2)c2ccccc2)CC(=O)N2CCN(C)CC2)cc1	1.1 µM	0.73	inactive
COc1ccc([C@@H](C)N(CC=C(c2ccccc2)c2ccccc2)C(=O)CN2CCN(C)CC2)cc1	7.1 µM	0.51	Active
COc1ccc([C@H](C)N(CC=C(c2ccccc2)c2ccccc2)CCN2CCN(C)CC2)cc1	1.2 µM	0.83	Active
COc1ccc([C@@H](C)N(CC=C(c2ccccc2)c2ccccc2)CCN2CCNC(=O)C2)cc1	7.7 µM	0.81	inactive
COc1ccc([C@@H](C)N(C)CC=C(c2ccccc2)c2ccccc2)cc1	3.3 µM	0.75	inactive
CCN(CC)CCN(CC=C(c1ccccc1)c1ccccc1)[C@H](C)c1ccc(OC)cc1		0.89	Active
COc1ccc([C@@H](C)N(C/C=C/c2ccccc2)CCN2CCN(C)CC2)cc1	14.8 µM	0.84	inactive
COc1ccc([C@@H](C)N(CC=C(c2ccccc2)c2ccccc2)CCF)cc1	10.1 µM	0.52	inactive

Now from value to molecule, other results behind:

IC50 [2]	Emax (MDCK [3])	SMILES	Activity (MDCK [1])
2.8 µM	0.75	COc1cccc([C@@H](C)N(CC=C(c2ccccc2)c2ccccc2)CCN2CCN(C)CC2)c1	Active
5.2 µM	0.62	C[C@H](c1ccc([N+](=O)[O-])cc1)N(CC=C(c1ccccc1)c1ccccc1)CCN1CCN(C)CC1	Active
0.5 µM	0.69	COc1ccc([C@@H](C)N(CC=C(c2ccccc2)c2ccccc2)CCN2CCC2)cc1	Active
1.3 µM	0.86	COc1ccc([C@@H](C)N(CC=C(c2ccccc2)c2ccccc2)CCN2CCNCC2)cc1	Active
3.8 µM	0.7	C[C@H](c1ccc(Cl)cc1)N(CC=C(c1ccccc1)c1ccccc1)CCN1CCN(C)CC1	Active
11.2 µM	0.77	C[C@H](c1cccc(Cl)c1)N(CC=C(c1ccccc1)c1ccccc1)CCN1CCN(C)CC1	Active
1.5 µM	0.83	C[C@H](c1ccc(F)cc1)N(CC=C(c1ccccc1)c1ccccc1)CCN1CCN(C)CC1	Active
0.6 µM	0.79	C[C@H](c1ccccc1)N(CC=C(c1ccccc1)c1ccccc1)CCN1CCN(C)CC1	Active
3.8 µM	0.86	COc1ccccc1[C@@H](C)N(CC=C(c1ccccc1)c1ccccc1)CCN1CCN(C)CC1	Active
	0.81	COc1ccc([C@@H](C)N(CC=C(c2ccccc2)c2ccccc2)CCCCN2CCN(C)CC2)cc1	Active
0.6 µM	0.83	COc1ccc([C@@H](C)N(CC=C(c2ccccc2)c2ccccc2)CCN2CCCCC2)cc1	Active
